# Data: ChEMBL document CHEMBL4406900, “Synthesis and antidepressant-like activity of novel alkoxy-piperidine derivatives targeting SSRI/5-HT1A/5-HT7” (Bioorg Med Chem Lett, 2019)
# Molecular target: Sodium-dependent serotonin transporter (Rattus norvegicus, UniProt P31652)
# Assay: Inhibition of rat synaptosomes 5HT transporter assessed as reduction in [3H]serotonin reuptake incubated for 15 mins by scintillation counting method
# Type: subcellular
# Conditions: not given
# Outline: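 Serotonin uptake transporter assay: inhibition of [3H]-5-HT incorporation into rat brain synaptosomes. IC50 was derived from 8 concentrations, each in duplicate.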
# Chain of Sodium-dependent serotonin transporter (P31652 whole entry): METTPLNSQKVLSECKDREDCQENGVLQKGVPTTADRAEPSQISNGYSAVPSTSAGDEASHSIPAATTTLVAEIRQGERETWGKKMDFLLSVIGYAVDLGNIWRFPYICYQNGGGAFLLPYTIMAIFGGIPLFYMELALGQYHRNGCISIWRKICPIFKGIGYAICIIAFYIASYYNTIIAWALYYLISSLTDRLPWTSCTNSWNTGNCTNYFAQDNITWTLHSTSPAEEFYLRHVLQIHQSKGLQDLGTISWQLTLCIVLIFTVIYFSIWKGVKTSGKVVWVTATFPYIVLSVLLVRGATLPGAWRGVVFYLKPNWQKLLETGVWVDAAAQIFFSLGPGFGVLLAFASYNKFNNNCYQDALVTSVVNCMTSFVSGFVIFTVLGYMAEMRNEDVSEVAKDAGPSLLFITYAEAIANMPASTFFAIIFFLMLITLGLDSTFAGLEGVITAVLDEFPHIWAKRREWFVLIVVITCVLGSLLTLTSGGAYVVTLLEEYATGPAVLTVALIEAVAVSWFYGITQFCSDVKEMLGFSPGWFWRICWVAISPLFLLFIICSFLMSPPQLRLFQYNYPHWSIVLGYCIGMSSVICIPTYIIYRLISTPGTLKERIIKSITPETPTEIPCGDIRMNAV
row,IC50 [nM],Structure (SMILES)
1,85,Fc1cccc(-c2cc(F)ccc2OCCN2CCC(c3c[nH]c4ccc(F)cc34)CC2)c1
2,177,Fc1ccc(OCCN2CCC(c3c[nH]c4ccc(F)cc34)CC2)c(-c2ccccc2)c1

# Molecular target: Sodium-dependent serotonin transporter (Rattus norvegicus) (UniProt P31652)
# Sequence (P31652 whole entry): as above
# Assay: Inhibition of rat synaptosomes 5HT transporter assessed as reduction in [3H]serotonin reuptake at 1 uM incubated for 15 mins by scintillation counting method relative to control
# Type: subcellular
# Conditions: not given
# Outline: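 Rat brain synaptosomes; inhibition of [3H]-5-HT incorporation through the serotonin uptake transporter at a single concentration, expressed as inhibition ratio (%).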
row,inhibition [%],Structure (SMILES)
1,66.6,Fc1ccc2[nH]cc(C3CCN(CCOc4ccc(F)c(-c5ccccc5)c4)CC3)c2c1
2,99.8,Fc1ccc(OCCN2CCC(CCc3c[nH]c4ccc(F)cc34)CC2)c(-c2ccccc2)c1
3,27.3,Fc1ccc(OCCN2CCC(c3c[nH]c4ccc(F)cc34)CC2)c(-c2ccc(Cl)cc2)c1
4,101,Cc1ccc(Sc2ccccc2N2CCNCC2)c(C)c1 [VORTIOXETINE]
5,102,Fc1ccc(OCCCN2CCC(Cc3c[nH]c4ccc(F)cc34)CC2)c(-c2ccccc2)c1
6,94.3,Fc1cccc(-c2cc(F)ccc2OCCN2CCC(c3c[nH]c4ccc(F)cc34)CC2)c1
7,96.3,Fc1ccc(OCCN2CCC(c3c[nH]c4ccc(F)cc34)CC2)c(-c2ccccc2)c1

# Tested on: Mus musculus
# Assay: Antidepressant activity in mouse assessed as decrease in immobility time at 20 mg/kg, po administrated for daily for 7 days measured 1 hr post last dose by tail suspension test relative to control
# Type: functional
# Design: scale not given: the % may be the effect or the level left
# Conditions: not given
# Outline: (§1)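 Tail suspension test in male mice after 7 days of repeated PO dosing at 10, 20 or 40 mg/kg/day. Immobility time was recorded with n = 10 per group, given as mean ± SEM and tested against vehicle (*P < 0.05, **P < 0.01).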
row,Structure (SMILES),Activity [%]
1,Fc1cccc(-c2cc(F)ccc2OCCN2CCC(c3c[nH]c4ccc(F)cc34)CC2)c1,2
2,Fc1ccc(OCCN2CCC(c3c[nH]c4ccc(F)cc34)CC2)c(-c2ccccc2)c1,22

# Molecular target: T1, 5-hydroxytryptamine receptor 1A (Homo sapiens) (UniProt P08908)
# T1 sequence (whole entry): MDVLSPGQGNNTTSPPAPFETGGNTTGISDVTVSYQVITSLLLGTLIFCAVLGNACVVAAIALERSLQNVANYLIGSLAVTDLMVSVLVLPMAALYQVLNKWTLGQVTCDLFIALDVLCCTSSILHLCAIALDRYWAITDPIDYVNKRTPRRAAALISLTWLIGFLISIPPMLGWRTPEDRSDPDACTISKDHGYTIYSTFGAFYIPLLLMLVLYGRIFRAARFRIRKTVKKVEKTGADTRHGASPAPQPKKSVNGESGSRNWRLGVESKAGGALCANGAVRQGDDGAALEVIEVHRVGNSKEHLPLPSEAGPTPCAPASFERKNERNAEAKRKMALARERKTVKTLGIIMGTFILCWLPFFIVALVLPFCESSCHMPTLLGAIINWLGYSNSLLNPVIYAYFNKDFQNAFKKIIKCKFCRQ
# Assay: Displacement of [3H]-8-OH-DPAT from 5HT1A receptor (unknown origin) expressed in HEK293 cells membranes at 1 uM incubated for 60 mins by scintillation counting method relative to control
# Type: cell membranes
# Conditions: not given
row,inhibition [%],Structure (SMILES)
1,96.9,Fc1ccc2[nH]cc(C3CCN(CCOc4ccc(F)c(-c5ccccc5)c4)CC3)c2c1
2,54.3,Fc1ccc(OCCN2CCC(CCc3c[nH]c4ccc(F)cc34)CC2)c(-c2ccccc2)c1
3,95,Fc1ccc(OCCN2CCC(c3c[nH]c4ccc(F)cc34)CC2)c(-c2ccc(Cl)cc2)c1
4,81.9,Fc1ccc(OCCCN2CCC(Cc3c[nH]c4ccc(F)cc34)CC2)c(-c2ccccc2)c1
5,95.9,Fc1cccc(-c2cc(F)ccc2OCCN2CCC(c3c[nH]c4ccc(F)cc34)CC2)c1
6,94.2,Fc1ccc(OCCN2CCC(c3c[nH]c4ccc(F)cc34)CC2)c(-c2ccccc2)c1

# Tested on: Mus musculus
# Assay: Antidepressant activity in mouse assessed as decrease in immobility time at […], po administrated for daily for 7 days measured 1 hr post last dose by tail suspension test relative to control
# Type: functional
# Design: scale not given: the % may be the effect or the level left
# Conditions: not given
row,Structure (SMILES),Activity [%]
1,Cc1ccc(Sc2ccccc2N2CCNCC2)c(C)c1 [VORTIOXETINE],48
2,Fc1cccc(-c2cc(F)ccc2OCCN2CCC(c3c[nH]c4ccc(F)cc34)CC2)c1,17
3,Fc1ccc(OCCN2CCC(c3c[nH]c4ccc(F)cc34)CC2)c(-c2ccccc2)c1,24

# Tested on: Mus musculus
# Assay: Antidepressant activity in mouse assessed as decrease in immobility time at 40 mg/kg, po administrated for daily for 7 days measured 1 hr post last dose by forced swim test relative to control
# Type: functional
# Design: scale not given: the % may be the effect or the level left
# Conditions: not given
# Outline: (§2)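 Male mice, repeated oral dosing at 10, 20 or 40 mg/kg/day for 7 days. Immobility time was scored in the forced swim test. n = 10 per group, mean ± SEM, compared with a vehicle group (*P < 0.05, **P < 0.01).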
row,Structure (SMILES),Activity [%]
1,Cc1ccc(Sc2ccccc2N2CCNCC2)c(C)c1 [VORTIOXETINE],52
2,Fc1cccc(-c2cc(F)ccc2OCCN2CCC(c3c[nH]c4ccc(F)cc34)CC2)c1,27
3,Fc1ccc(OCCN2CCC(c3c[nH]c4ccc(F)cc34)CC2)c(-c2ccccc2)c1,22

# Tested on: not listed separately
# Assay: Half life in rat liver microsomes at 1 uM in presence of NADPH generating system measured for 10 to 90 mins by LC-MS/MS analysis
# Type: ADME, Microsome
# Conditions: not given
# Outline: (§3)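 Metabolic stability in rat or human liver microsomes, reported as t1/2 (min) and intrinsic clearance CL (µL/min/mg).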
row,half-life at 1 µM [min],Structure (SMILES)
1,22.9,Fc1cccc(-c2cc(F)ccc2OCCN2CCC(c3c[nH]c4ccc(F)cc34)CC2)c1
2,34.5,Fc1ccc(OCCN2CCC(c3c[nH]c4ccc(F)cc34)CC2)c(-c2ccccc2)c1

# Molecular target: T2, 5-hydroxytryptamine receptor 7 (Homo sapiens, UniProt P34969)
# T2 sequence (P34969 whole entry): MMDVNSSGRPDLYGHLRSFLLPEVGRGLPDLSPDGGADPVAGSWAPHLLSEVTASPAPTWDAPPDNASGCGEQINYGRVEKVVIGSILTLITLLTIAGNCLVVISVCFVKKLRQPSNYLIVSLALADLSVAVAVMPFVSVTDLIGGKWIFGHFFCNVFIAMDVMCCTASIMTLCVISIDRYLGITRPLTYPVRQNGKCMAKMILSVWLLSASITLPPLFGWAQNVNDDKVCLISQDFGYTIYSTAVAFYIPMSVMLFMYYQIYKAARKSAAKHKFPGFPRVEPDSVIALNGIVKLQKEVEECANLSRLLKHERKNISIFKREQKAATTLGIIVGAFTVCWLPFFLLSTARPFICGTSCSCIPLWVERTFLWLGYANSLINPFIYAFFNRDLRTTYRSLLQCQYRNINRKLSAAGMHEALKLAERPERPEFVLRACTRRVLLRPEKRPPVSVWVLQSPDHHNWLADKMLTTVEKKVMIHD
# Assay: Displacement of [3H]-LSD from 5HT7 receptor (unknown origin) expressed in CHO cell membranes at 1 uM incubated for 120 mins by scintillation counting method relative to control
# Conditions: not given
# Outline: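 Single-concentration radioligand displacement on receptor-expressing cell membrane homogenates: [3H]-8-OH-DPAT with HEK-293 membranes for 5-HT1A, [3H]-LSD with CHO membranes for 5-HT7. Values are given as inhibition ratio (%).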
row,inhibition [%],Structure (SMILES)
1,54.2,Fc1ccc2[nH]cc(C3CCN(CCOc4ccc(F)c(-c5ccccc5)c4)CC3)c2c1
2,94.3,Fc1ccc(OCCN2CCC(CCc3c[nH]c4ccc(F)cc34)CC2)c(-c2ccccc2)c1
3,80.3,Fc1ccc(OCCN2CCC(c3c[nH]c4ccc(F)cc34)CC2)c(-c2ccc(Cl)cc2)c1
4,92.5,Cc1ccc(Sc2ccccc2N2CCNCC2)c(C)c1 [VORTIOXETINE]
5,86.4,Fc1ccc(OCCCN2CCC(Cc3c[nH]c4ccc(F)cc34)CC2)c(-c2ccccc2)c1
6,91,Fc1cccc(-c2cc(F)ccc2OCCN2CCC(c3c[nH]c4ccc(F)cc34)CC2)c1
7,90.4,Fc1ccc(OCCN2CCC(c3c[nH]c4ccc(F)cc34)CC2)c(-c2ccccc2)c1

# Molecular target: T2, 5-hydroxytryptamine receptor 7
# Assay: Displacement of [3H]-LSD from 5HT7 receptor (unknown origin) expressed in CHO cell membranes incubated for 120 mins by scintillation counting method
# Conditions: not given
# Outline: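 For 5-HT7, [3H]-LSD displacement binding was run on CHO cell membrane homogenates. Ki came from 8 concentrations, each tested in duplicate.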
row,Ki [nM],Structure (SMILES)
1,35,Fc1cccc(-c2cc(F)ccc2OCCN2CCC(c3c[nH]c4ccc(F)cc34)CC2)c1
2,25,Fc1ccc(OCCN2CCC(c3c[nH]c4ccc(F)cc34)CC2)c(-c2ccccc2)c1

# Tested on: Mus musculus
# Assay: Antidepressant activity in mouse assessed as decrease in immobility time at 10 mg/kg, po administrated for daily for 7 days measured 1 hr post last dose by tail suspension test relative to control
# Type: functional
# Design: scale not given: the % may be the effect or the level left
# Conditions: not given
# Outline: as §1
row,Structure (SMILES),Activity [%]
1,Fc1cccc(-c2cc(F)ccc2OCCN2CCC(c3c[nH]c4ccc(F)cc34)CC2)c1,8
2,Fc1ccc(OCCN2CCC(c3c[nH]c4ccc(F)cc34)CC2)c(-c2ccccc2)c1,10

# Tested on: not listed separately
# Assay: Half life in human liver microsomes at 1 uM in presence of NADPH generating system measured for 10 to 90 mins by LC-MS/MS analysis
# Type: ADME, Microsome
# Conditions: not given
# Outline: as §3
row,half-life at 1 µM [min],Structure (SMILES)
1,61.4,Fc1cccc(-c2cc(F)ccc2OCCN2CCC(c3c[nH]c4ccc(F)cc34)CC2)c1
2,61.5,Fc1ccc(OCCN2CCC(c3c[nH]c4ccc(F)cc34)CC2)c(-c2ccccc2)c1

# Tested on: not listed separately
# Assay: Clearance in human liver microsomes at 1 uM in presence of NADPH generating system measured for 10 to 90 mins by LC-MS/MS analysis
# Type: ADME, Microsome
# Conditions: read-out: CLH
# Outline: as §3
row,microsomal CLint at 1 µM [µL/min/mg],Structure (SMILES)
1,6.5,Cc1ccc(Sc2ccccc2N2CCNCC2)c(C)c1 [VORTIOXETINE]
2,22.6,Fc1cccc(-c2cc(F)ccc2OCCN2CCC(c3c[nH]c4ccc(F)cc34)CC2)c1
3,22.5,Fc1ccc(OCCN2CCC(c3c[nH]c4ccc(F)cc34)CC2)c(-c2ccccc2)c1

# Tested on: not listed separately
# Assay: Clearance in rat liver microsomes at 1 uM in presence of NADPH generating system measured for 10 to 90 mins by LC-MS/MS analysis
# Type: ADME, Microsome
# Conditions: read-out: CLH
# Outline: as §3
row,microsomal CLint at 1 µM [µL/min/mg],Structure (SMILES)
1,60.4,Fc1cccc(-c2cc(F)ccc2OCCN2CCC(c3c[nH]c4ccc(F)cc34)CC2)c1
2,40.2,Fc1ccc(OCCN2CCC(c3c[nH]c4ccc(F)cc34)CC2)c(-c2ccccc2)c1

# Tested on: Mus musculus
# Assay: Antidepressant activity in mouse assessed as decrease in immobility time at 10 mg/kg, po administrated for daily for 7 days measured 1 hr post last dose by forced swim test relative to control
# Type: functional
# Design: scale not given: the % may be the effect or the level left
# Conditions: not given
# Outline: as §2
row,Structure (SMILES),Activity [%]
1,Fc1cccc(-c2cc(F)ccc2OCCN2CCC(c3c[nH]c4ccc(F)cc34)CC2)c1,20
2,Fc1ccc(OCCN2CCC(c3c[nH]c4ccc(F)cc34)CC2)c(-c2ccccc2)c1,17

# Molecular target: T3, 5-hydroxytryptamine receptor 1A (Homo sapiens, UniProt P08908)
# T3 sequence (P08908 whole entry): T1 sequence (whole entry)
# Assay: Displacement of [3H]-8-OH-DPAT from 5HT1A receptor (unknown origin) expressed in HEK293 cells membranes incubated for 60 mins by scintillation counting method
# Type: cell membranes
# Conditions: not given
row,Ki [nM],Structure (SMILES)
1,17,Fc1cccc(-c2cc(F)ccc2OCCN2CCC(c3c[nH]c4ccc(F)cc34)CC2)c1
2,12,Fc1ccc(OCCN2CCC(c3c[nH]c4ccc(F)cc34)CC2)c(-c2ccccc2)c1

# Tested on: Mus musculus
# Assay: Antidepressant activity in mouse assessed as decrease in immobility time at 20 mg/kg, po administrated for daily for 7 days measured 1 hr post last dose by forced swim test relative to control
# Type: functional
# Design: scale not given: the % may be the effect or the level left
# Conditions: not given
# Outline: as §2
row,Structure (SMILES),Activity [%]
1,Fc1cccc(-c2cc(F)ccc2OCCN2CCC(c3c[nH]c4ccc(F)cc34)CC2)c1,6
2,Fc1ccc(OCCN2CCC(c3c[nH]c4ccc(F)cc34)CC2)c(-c2ccccc2)c1,8
